The values below come from ChEMBL document CHEMBL1137984, “Structure-activity relationship of heterobase-modified 2'-C-methyl ribonucleosides as inhibitors of hepatitis C virus RNA replication” (J Med Chem, 2004).

Each structure is given as a SMILES string. Bounds are passed on as bounds.

The first data set has as its system Hepatitis C virus. Put plainly: Compound was tested for the inhibition of HCV NS5B-mediated RNA synthesis. It counts as functional, Hepacivirus hominis.
Conditions: not given
The method, boiled down:
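Enzymatic activity of HCV NS5B Δ21 measured with nucleoside 5'-triphosphates as inhibitors, by an earlier protocol. Triphosphates purified by anion exchange, desalted by RP-HPLC, >90% pure, identity confirmed by MS. IC50 averaged over at least three separate determinations.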
`C[C@@]1(O)[C@H](O)[C@@H](CO)O[C@H]1n1cnc2c(=O)[nH]c(N)nc21` [2'-B-METHYL-GUANOSINE] returned an IC50 of 0.13 µM. This counts as sub-micromolar.
Compound `C[C@@]1(O)[C@H](O)[C@@H](CO)O[C@H]1n1cnc2c(N)ncnc21` yielded an IC50 of 1.9 µM.

System in the next data set: not listed separately
Put plainly: Clearance in rats when administered at a dose of 1 mg/kg i.v. and […] p.o. The settings on record: rat, in vivo, iv. It counts as ADME, organism-based. Further details: dose 1 mg/kg. An outline of the steps:
(§1)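 Male CRL rats; single intravenous dose of 1.0 mg/kg (N = 2) and oral dose at […] (N = 3). Plasma sampled and analysed by a method described earlier; clearance, half-life, Cmax, Tmax and %F derived from plasma levels.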
In turn, `C[C@@]1(O)[C@H](O)[C@@H](CO)O[C@H]1n1cnc2c(N)ncnc21` registered a Clearance of more than 200 mL/min/kg.
On the same count and under the same terms, then `C[C@@]1(O)[C@H](O)[C@@H](CO)O[C@H]1n1cc(F)c2c(N)ncnc21`, with 44 mL/min/kg.

System in another data set: not listed separately
Nature of the data set: Half-life in rats. It counts as ADME. The settings on record: rat, in vivo. The method, boiled down:
as §1
`C[C@@]1(O)[C@H](O)[C@@H](CO)O[C@H]1n1cnc2c(N)ncnc21` gave a half-life of 18 min.
Still for that read-out and setting: under `C[C@@]1(O)[C@H](O)[C@@H](CO)O[C@H]1n1cc(F)c2c(N)ncnc21` stands 306 min.

System in another data set: not listed separately
Nature of the data set: Cmax value in rats. The format is ADME, organism-based. The settings on record: rat, in vivo. An outline of the steps: as §1
`C[C@@]1(O)[C@H](O)[C@@H](CO)O[C@H]1n1cc(F)c2c(N)ncnc21` gave a Cmax of 600 nM.

For a further data set, the system named is Nucleic Acid. Put plainly: Inhibition of HCV RNA replication in a subgenomic bicistronic replicon assay in HB-1 cells. It counts as functional, cell-based, Hepacivirus hominis. The settings on record: Hepatitis C virus, HB1. An outline of the steps: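 Subgenomic bicistronic HCV replicon in HB-1 cells; viral RNA quantified by in situ RNase protection assay after 24 h of nucleoside treatment. EC50 averaged over at least two independent potency determinations. Nucleosides purified by preparative RP-HPLC, purity generally >98%.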
In turn, `C[C@@]1(O)[C@H](O)[C@@H](CO)O[C@H]1n1cc(Cl)c2c(O)nc(N)nc21` came in with an EC50 of more than 100 µM.
The same measure, in the same setting: under `C[C@@]1(O)[C@H](O)[C@@H](CO)O[C@H]1n1ncc2c(N)ncnc21` stands more than 100 µM; under `C[C@@]1(O)[C@H](O)[C@@H](CO)O[C@H]1n1cc(Br)c2c(N)ncnc21`, 0.24 µM; under `C[C@@]1(O)[C@H](O)[C@@H](CO)O[C@H]1n1ccc2c(N)ncnc21` [BETA-2'-C-METHYL-7-DEAZA-ADENOSINE], 0.25 µM.
On the same count and under the same terms, then `C[C@@]1(O)[C@H](O)[C@@H](CO)O[C@H]1n1ccc2c(O)nc(N)nc21`, with more than 100 µM; and `C[C@@]1(O)[C@H](O)[C@@H](CO)O[C@H]1n1cc(C(=O)O)c2c(N)ncnc21`, with 70 µM; and `C[C@]1(O)C(n2cc(C(N)=O)c3c(N)ncnc32)O[C@H](CO)[C@H]1O` (stereo partly drawn), with 0.08 µM.
On the same count and under the same terms, under `C[C@@]1(O)[C@H](O)[C@@H](CO)O[C@H]1n1cc(Cl)c2c(N)ncnc21` stands 0.13 µM.
In turn, `Cc1cn([C@@H]2O[C@H](CO)[C@@H](O)[C@@]2(C)O)c2ncnc(N)c12` registered an EC50 of 34 µM.
The same measure, in the same setting: then `C[C@@]1(O)[C@H](O)[C@@H](CO)O[C@H]1n1cnc2c(=O)[nH]c(N)nc21` [2'-B-METHYL-GUANOSINE], with 3.5 µM.
Still for that read-out and setting: under `C[C@@]1(O)[C@H](O)[C@@H](CO)O[C@H]1n1ccc2c(N)nccc21` stands more than 100 µM; under `C[C@@]1(O)[C@H](O)[C@@H](CO)O[C@H]1n1cnc2c(N)ncnc21`, 0.26 µM; under `C[C@]1(O)C(n2cc(C#N)c3c(N)ncnc32)O[C@H](CO)[C@H]1O` (stereo partly drawn), 3.1 µM.
Same read-out and setting: under `C[C@@]1(O)[C@H](O)[C@@H](CO)O[C@H]1n1ccc2c(N)nc(N)nc21` stands 100 µM; under `C[C@@]1(O)[C@H](O)[C@@H](CO)O[C@H]1n1cc(F)c2c(N)ncnc21`, 0.07 µM.
For `C[C@@]1(O)[C@H](O)[C@@H](CO)O[C@H]1n1ccc2c(N)nc(F)nc21`, the EC50 amounted to 100 µM.

System in the next data set: not listed separately
Put plainly: Tmax value in rats. The format is ADME. The settings on record: rat, in vivo. The method, boiled down:
as §1
In the case of `C[C@@]1(O)[C@H](O)[C@@H](CO)O[C@H]1n1cc(F)c2c(N)ncnc21`, the Tmax was found to be 30 min.

System in a further data set: not listed separately
Put plainly: Cytotoxicity against HB-1 cells in an MTS-based assay. It counts as functional. The settings on record: HB1.
As for `C[C@@]1(O)[C@H](O)[C@@H](CO)O[C@H]1n1cc(Cl)c2c(O)nc(N)nc21`, the CC50 was more than 100 µM.
The same measure, in the same setting: then `C[C@@]1(O)[C@H](O)[C@@H](CO)O[C@H]1n1ncc2c(N)ncnc21`, with more than 100 µM; and `C[C@@]1(O)[C@H](O)[C@@H](CO)O[C@H]1n1cc(Br)c2c(N)ncnc21`, with 40 µM; and `C[C@@]1(O)[C@H](O)[C@@H](CO)O[C@H]1n1ccc2c(N)ncnc21` [BETA-2'-C-METHYL-7-DEAZA-ADENOSINE], with more than 100 µM.
The same measure, in the same setting: under `C[C@@]1(O)[C@H](O)[C@@H](CO)O[C@H]1n1ccc2c(O)nc(N)nc21` stands more than 100 µM; under `C[C@@]1(O)[C@H](O)[C@@H](CO)O[C@H]1n1cc(C(=O)O)c2c(N)ncnc21`, more than 100 µM; under `C[C@]1(O)C(n2cc(C(N)=O)c3c(N)ncnc32)O[C@H](CO)[C@H]1O` (stereo partly drawn), approximately 33 µM.
The same measure, in the same setting: under `C[C@@]1(O)[C@H](O)[C@@H](CO)O[C@H]1n1cc(Cl)c2c(N)ncnc21` stands approximately 50 µM; under `Cc1cn([C@@H]2O[C@H](CO)[C@@H](O)[C@@]2(C)O)c2ncnc(N)c12`, more than 100 µM.
In the case of `C[C@@]1(O)[C@H](O)[C@@H](CO)O[C@H]1n1cnc2c(=O)[nH]c(N)nc21` [2'-B-METHYL-GUANOSINE], the CC50 is more than 100 µM.
On the same count and under the same terms, under `C[C@@]1(O)[C@H](O)[C@@H](CO)O[C@H]1n1ccc2c(N)nccc21` stands more than 100 µM; under `C[C@@]1(O)[C@H](O)[C@@H](CO)O[C@H]1n1cnc2c(N)ncnc21`, more than 100 µM; under `C[C@]1(O)C(n2cc(C#N)c3c(N)ncnc32)O[C@H](CO)[C@H]1O` (stereo partly drawn), approximately 50 µM.
In the case of `C[C@@]1(O)[C@H](O)[C@@H](CO)O[C@H]1n1ccc2c(N)nc(N)nc21`, the CC50 was more than 100 µM.
On the same count and under the same terms, under `C[C@@]1(O)[C@H](O)[C@@H](CO)O[C@H]1n1cc(F)c2c(N)ncnc21` stands more than 100 µM.
In turn, `C[C@@]1(O)[C@H](O)[C@@H](CO)O[C@H]1n1ccc2c(N)nc(F)nc21` registered a cytotoxic concentration (CC50) of more than 100 µM.

System in another data set: not listed separately
Put plainly: Oral bioavailability in rat. To be noted: in vivo. The format is ADME, organism-based. The method, boiled down: as §1
In turn, `C[C@@]1(O)[C@H](O)[C@@H](CO)O[C@H]1n1cnc2c(=O)[nH]c(N)nc21` [2'-B-METHYL-GUANOSINE] yielded a bioavailability of 85%.
On the same count and under the same terms, under `C[C@@]1(O)[C@H](O)[C@@H](CO)O[C@H]1n1cnc2c(N)ncnc21` stands 0%; under `C[C@@]1(O)[C@H](O)[C@@H](CO)O[C@H]1n1cc(F)c2c(N)ncnc21`, 51%.

The IC50 is the concentration at which inhibition is half-maximal. Read a low IC50 as inhibition by little substance. As a reminder, the half-life is how long it takes for the measured level to halve. Read a high half-life as slow decline. As usually defined, the Cmax is the peak of the concentration-time curve. Broadly, the EC50 is the concentration that produces a half-maximal response. In general, Tmax refers to the time from dosing to the highest level. Usually CC50 stands for the concentration at which the toxic effect on the cells reaches its halfway point. Read a low CC50 as greater toxicity to the cells. The term bioavailability denotes dose-corrected exposure relative to a reference, in per cent. Higher therefore signals good availability.
